# Measured values taken from ChEMBL document CHEMBL3751842, “Novel triazolothiadiazines act as potent anticancer agents in liver cancer cells through Akt and ASK-1 proteins” (Bioorg Med Chem, 2016).
# pIC50: −log10 of the molar value. The source made the active and inactive calls. No cut-off for these calls is given here.
# Experiments:
# [1] = tested on: Huh-7; test: Cytotoxicity against human HuH7 cells assessed as cell impedance at IC25 to IC100 measured every 30 mins for 72 hrs by RT-CES assay; assay type: functional, cell-based; conditions: TDE = time-dependent effect
# Procedure, shortened: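 Huh7 cells were seeded at 1000–5000 cells/well on electrode plates. […] Impedance was read as cell index every 10 min for the first 24 h, then every 30 min, over 72 h. Data were normalized to DMSO; inhibition (%) = [1 − (CI treated/CI DMSO)] × 100. Each experiment was run at least three times.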
# [2] = biological target: T1, Mitogen-activated protein kinase kinase kinase 5 (Homo sapiens) (UniProt Q99683); test: Activation of ASK1 in human HuH7 cells assessed as Ser83 phosphorylation after 24 to 48 hrs by Western blot analysis; assay type: cell-based; conditions: Huh-7
# T1 sequence (whole entry): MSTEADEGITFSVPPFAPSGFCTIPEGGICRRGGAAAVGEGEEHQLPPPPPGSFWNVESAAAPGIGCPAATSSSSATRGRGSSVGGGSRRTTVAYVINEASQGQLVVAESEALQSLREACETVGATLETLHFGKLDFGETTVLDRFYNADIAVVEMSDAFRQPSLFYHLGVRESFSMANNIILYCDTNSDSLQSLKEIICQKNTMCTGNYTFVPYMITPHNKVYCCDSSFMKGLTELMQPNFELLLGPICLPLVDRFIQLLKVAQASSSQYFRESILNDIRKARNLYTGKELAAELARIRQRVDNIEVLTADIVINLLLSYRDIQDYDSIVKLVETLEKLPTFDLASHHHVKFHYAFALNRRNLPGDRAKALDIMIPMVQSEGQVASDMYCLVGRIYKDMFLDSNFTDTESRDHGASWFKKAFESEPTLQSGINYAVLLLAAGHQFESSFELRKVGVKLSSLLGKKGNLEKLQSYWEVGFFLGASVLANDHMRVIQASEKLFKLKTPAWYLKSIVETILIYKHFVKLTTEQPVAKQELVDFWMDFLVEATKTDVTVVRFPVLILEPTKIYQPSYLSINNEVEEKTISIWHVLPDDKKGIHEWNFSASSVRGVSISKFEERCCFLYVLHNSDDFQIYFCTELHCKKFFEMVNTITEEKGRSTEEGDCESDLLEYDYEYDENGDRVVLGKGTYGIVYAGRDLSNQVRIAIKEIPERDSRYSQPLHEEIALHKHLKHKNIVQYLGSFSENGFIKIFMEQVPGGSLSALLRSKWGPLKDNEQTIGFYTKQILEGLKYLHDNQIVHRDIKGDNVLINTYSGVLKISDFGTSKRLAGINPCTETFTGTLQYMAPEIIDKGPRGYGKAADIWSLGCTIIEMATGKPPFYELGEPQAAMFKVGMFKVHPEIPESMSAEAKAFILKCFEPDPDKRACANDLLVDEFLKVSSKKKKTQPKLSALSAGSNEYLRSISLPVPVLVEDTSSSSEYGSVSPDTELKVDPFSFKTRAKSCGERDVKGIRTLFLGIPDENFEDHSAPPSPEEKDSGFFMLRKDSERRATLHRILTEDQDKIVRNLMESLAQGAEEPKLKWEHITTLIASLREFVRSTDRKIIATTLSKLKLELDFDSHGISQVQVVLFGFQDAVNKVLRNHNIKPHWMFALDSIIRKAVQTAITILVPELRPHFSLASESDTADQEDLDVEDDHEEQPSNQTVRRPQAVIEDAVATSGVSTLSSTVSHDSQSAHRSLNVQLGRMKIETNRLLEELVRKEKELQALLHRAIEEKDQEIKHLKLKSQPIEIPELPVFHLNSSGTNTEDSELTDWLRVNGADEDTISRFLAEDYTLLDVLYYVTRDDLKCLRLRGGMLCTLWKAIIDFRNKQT
# Procedure, shortened: (§1)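 Cells were exposed to compound or DMSO control for 24 or 48 h. Lysates were loaded at […] protein per lane and immunoblotted with antibodies diluted 1:100 to 1:500 in 5% BSA-TBS-T. Targets were p-Akt (Ser473), Akt, p-GSK3-α/β (Ser21/9), GSK3-α/β, SAPK/JNK, p-SAPK/JNK (Thr183/Tyr185), PARP, p-β-catenin, β-catenin, cyclin D1, p-ASK1 (S83) and p-ASK1 (S966). Actin served as the loading control.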
# [3] = Cytotoxicity against human SNU475 cells assessed as growth inhibition after 72 hrs by sulforhodamine B assay; assay type: functional, cell-based, SNU-475; conditions: Homo sapiens, SNU-475, 72 h; read-out: IC50
# Procedure, shortened: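 Cells were grown at 37°C, 5% CO2 in DMEM with 10% FBS. They were seeded at 1000–3000 cells/well, grown 24 h, then exposed to compound at 2.5–40 µM for 72 h. Cells were fixed in 10% TCA for 1 h at 4°C, stained with 0.4% SRB in 1% acetic acid for 10 min, and the dye solubilized in 10 mM Tris. Absorbance was read at 515 nm; runs were in triplicate; IC50 was calculated, with fits of R2 0.8–1 accepted.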
# [4] = biological target: Glycogen synthase kinase-3 beta (Homo sapiens) (UniProt P49841); test: Inhibition of GSK3beta phosphorylation in human Mahlavu cells after 24 to 48 hrs by Western blot analysis; assay type: cell-based; procedure, shortened: as §1
# [5] = tested on: Mahlavu; test: Induction of oxidative stress in human Mahlavu cells assessed as ROS accumulation at 10 uM after 48 hrs by flow cytometry analysis; assay type: functional, cell-based
# Procedure, shortened: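 Huh7 and Mahlavu cells were treated after 24 h with 10 µM compound or DMSO for 48 h. Cells were then trypsinized and processed with a MUSE oxidative stress kit for flow cytometric counting of ROS-positive cells. Cells grown in selenium-deficient serum-free medium served as the positive control.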
# Chain of Glycogen synthase kinase-3 beta (Homo sapiens) (P49841 whole entry, looked up): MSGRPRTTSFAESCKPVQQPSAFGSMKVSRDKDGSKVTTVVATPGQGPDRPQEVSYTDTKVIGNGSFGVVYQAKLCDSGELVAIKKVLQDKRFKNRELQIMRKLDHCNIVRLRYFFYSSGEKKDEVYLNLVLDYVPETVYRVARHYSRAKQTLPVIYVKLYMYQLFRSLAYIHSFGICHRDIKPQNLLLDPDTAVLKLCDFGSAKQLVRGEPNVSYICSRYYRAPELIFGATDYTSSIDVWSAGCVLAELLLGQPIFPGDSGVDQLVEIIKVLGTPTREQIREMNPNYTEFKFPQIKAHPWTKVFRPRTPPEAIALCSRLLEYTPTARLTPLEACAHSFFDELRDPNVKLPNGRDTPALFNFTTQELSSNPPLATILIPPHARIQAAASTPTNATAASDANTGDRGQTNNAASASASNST
Activity [2],inhibition [4],Structure (SMILES),Activity [1],pIC50 [3],Activity [5]
Active,Active,COc1ccc(C2=Nn3c(nnc3C(C)c3ccc(CC(C)C)cc3)SC2)cc1 (stereo not given),tde,5.07,Active
Active,Active,Cc1ccc(C2=Nn3c(nnc3C(C)c3ccc(CC(C)C)cc3)SC2)cc1 (stereo not given),tde,5.06,Active
